Laboratory results reported in paper PMC6677133 (European journal of medicinal chemistry, 2019).
Residues, ends and D or L forms follow the SMILES beside them.

Columns and labels:
[1] = system: NL4–3 strain of HIV-1 (X4 strain); assay: Anti-HIV-1 entry assay, one-day culture, intracellular p24 antigen in PBMCs; format: cell-based; conditions: unlinked control fragments alone; assay format not stated
[2] = biological target: CXCR4 (Homo sapiens, UniProt P61073); assay: CXCR4 internalization assay, CHO-CXCR4-FLAG cells; format: cell-based; conditions: 1h of treatment at 100 nM
Sequence of CXCR4 (P61073 whole entry): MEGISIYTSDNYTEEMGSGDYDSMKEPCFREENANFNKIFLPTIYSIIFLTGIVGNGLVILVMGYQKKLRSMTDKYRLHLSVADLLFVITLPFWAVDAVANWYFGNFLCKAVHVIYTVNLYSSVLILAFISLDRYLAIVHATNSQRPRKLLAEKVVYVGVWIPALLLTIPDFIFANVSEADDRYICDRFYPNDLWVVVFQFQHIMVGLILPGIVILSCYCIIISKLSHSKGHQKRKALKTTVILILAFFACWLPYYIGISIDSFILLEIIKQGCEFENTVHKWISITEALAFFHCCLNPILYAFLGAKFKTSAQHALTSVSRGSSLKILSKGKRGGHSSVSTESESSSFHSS
How it was run: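 CHO cells expressing N-terminally FLAG-tagged CXCR4 washed at 4°C in RPMI 1640 with 0.5% BSA. Seeded 3×10^5/well and exposed at 37°C to graded test compound, with SDF-1α as positive control. Surface receptor stained with anti-FLAG then FITC anti-mouse antibody, each 30 min at 4°C, and read at 485/528 nm. At least three independent experiments, mean ± SEM.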

CXCR4 internalization [2] [%] | Molecule | antiviral activity [1]
 | C[C@@H](O)[C@H](NC(=O)[C@H](CCCNC(=N)N)NC(=O)[C@@H]1CCCN1C(=O)[C@H](CC(N)=O)NC(=O)[C@H](CC(N)=O)NC(=O)[C@H](CC(N)=O)NC(=O)[C@@H](NC(=O)[C@H](CCCCN)NC(=O)[C@H](CCCNC(=N)N)NC(=O)[C@H](CCCCN)NC(=O)CCCCCN)[C@@H](C)O)C(=O)N[C@@H](CS)C(N)=O [AR6r] (HELM PEPTIDE1{[NCCCCCC(=O)[*:2]].K.R.K.T.N.N.N.P.R.T.C.[am]}$$$$V2.0) | did not show any antiviral activity
43.87 | SDF-1α | 
